Results: article PMC3461162 (British Journal of Cancer, 2012)
Entries after “also recorded” stand apart in the source; their conditions may differ.

Assays:
Type in all cases: in vivo, human
[1] = system: advanced solid tumours or lymphomas; test: Tumour response by RECIST v1.0
Procedure, shortened: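 Patients got a single oral dose on day 1, then continuous twice-daily dosing until disease progression or unmanageable toxicity. Baseline RECIST assessment used CT or MRI of chest, abdomen and pelvis before treatment, repeated every 8 weeks.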

[2] = system: pAKT, p4E-BP1 and pS6 in tumour biopsies; test: Immunohistochemistry of paired pre- and post-dose tumour biopsies; settings: two patients with baseline and post-dose tumour sample
[3] = system: phosphorylation levels of 4E-BP1 on threonine^37/46 in peripheral blood mononuclear cells (PBMCs); test: 4E-BP1 phosphorylation in PBMCs; settings: 2 h post dose, MTD cohort (90 mg)
Procedure, shortened: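 Adult patients with refractory advanced solid tumours or lymphoma got one oral dose on day 1, then continuous twice-daily dosing from one week later. They fasted at least 1 h before and after each dose. PBMCs were taken pre-dose and 2, 8 and 24 h post dose on day 1. Antibodies to the phosphorylated forms were used: AKT Ser473 by mesoscale detection, 4E-BP1 Thr37/46 by FACS.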

[4] = Plasma pharmacokinetics, non-compartmental analysis; settings: for Dose proportionality of exposure: BID dosing; for AUC(0-t) / AUC / Cmax / Vd/F / half-life / Tmax: human, plasma, oral; for AUC(0-t): AUC0–12, Gmean (range); for Vd/F: Vss/F, Amean (range)
[5] = following BID dosing, 10 mg BID solution
[6] = following BID dosing, 20 mg BID solution
[7] = following BID dosing, 40 mg BID solution
[8] = following BID dosing, 40 mg BID tablet
[9] = following BID dosing, 60 mg BID tablet
[10] = following BID dosing, 90 mg BID tablet
[11] = following BID dosing, 120 mg BID tablet
[12] = 10 mg, single dose, 10 mg solution (n=5)
[13] = 20 mg, single dose, 20 mg solution (n=3)
[14] = 40 mg, single dose, 40 mg solution (n=6)
[15] = 40 mg, single dose, 40 mg tablet (n=7)

COc1ccc(-c2ccc3c(N4CCOC[C@@H]4C)nc(N4CCOC[C@@H]4C)nc3n2)cc1CO [AZD8055]
Patients with stable disease for ⩾4 months ([1]; 10 mg BID): 1/5 | Patients with stable disease for ⩾4 months ([1]; 60 mg BID): 1/7 | Patients with stable disease for ⩾4 months ([1]; 90 mg BID): 1/11 | Patients with stable disease for ⩾4 months ([1]; all cohorts): Seven | RECIST complete or partial responses ([1]; all cohorts): no RECIST responses were seen; also recorded: No complete or partial responses were observed | Duration of stable disease, range ([1]; seven patients with stable disease for ⩾4 months): 115 to 398 days | Biomarker modulation for pAKT, p4E-BP1 and pS6 in tumour samples [2]: did not show conclusive evidence of biomarker modulation | Patients with transient decrease in p4E-BP1 in PBMC [3]: 2/5 | Dose proportionality of exposure ([4]; solution formulation (10–40 mg)): proportional increase in exposure | Dose proportionality of exposure ([4]; tablet formulation (40–120 mg)): greater than proportional increase with increasing dose | CLss/F, Amean (n) (range) [4, 5]: 439 (4) (352–521) l h^−1 | Cmin ss, Gmean (n) (range) [4, 5]: 0.114 (3) (0.057–0.189) ng ml^−1 | T c (temporal change, linearity factor), Gmean (n) (range) [4, 5]: 1.03 (4) (0.839–1.48) | CLss/F, range only (Amean NC, n=2) [4, 6]: NC (2) (268–426) l h^−1 | Cmin ss, range only (Gmean NC, n=1) [4, 6]: NC (1) (0.228–0.228) ng ml^−1 | T c (temporal change, linearity factor), range only (Gmean NC, n=2) [4, 6]: NC (2) (1.61–2.07) | CLss/F, Amean (n) (range) [4, 7]: 369 (6) (278–492) l h^−1 | Cmin ss, Gmean (n) (range) [4, 7]: 0.370 (5) (0.162–0.821) ng ml^−1 | T c (temporal change, linearity factor), Gmean (n) (range) [4, 7]: 1.10 (6) (0.539–1.65) | CLss/F, Amean (n) (range) [4, 8]: 465 (5) (148–906) l h^−1 | Cmin ss, Gmean (n) (range) [4, 8]: 0.959 (5) (0.294–2.71) ng ml^−1 | T c (temporal change, linearity factor), Gmean (n) (range) [4, 8]: 0.806 (5) (0.444–1.13) | CLss/F, Amean (n) (range) [4, 9]: 483 (6) (92.9–1250) l h^−1 | T c (temporal change, linearity factor), Gmean (n) (range) [4, 9]: 1.30 (6) (0.525–2.50) | CLss/F, Amean (n) (range) [4, 10]: 856 (4) (457–1630) l h^−1 | Cmin ss, Gmean (n) (range) [4, 10]: 0.543 (5) (0.177–3.18) ng ml^−1 | T c (temporal change, linearity factor), Gmean (n) (range) [4, 10]: 1.18 (4) (0.831–1.69) | CLss/F, Amean (n) (range) [4, 11]: 283 (7) (68.2–494) l h^−1 | Cmin ss, Gmean (n) (range) [4, 11]: 3.54 (5) (1.40–41.1) ng ml^−1 | T c (temporal change, linearity factor), Gmean (n) (range) [4, 11]: 1.81 (7) (1.09–3.50) | AUC(0-t) [4, 12]: 24.1 ng·h/mL | AUC ([4]; 10 mg, AUC, Gmean (range), single dose, 10 mg solution (n=5)): 24.5 ng·h/mL | AUC ([4]; 10 mg, AUCss, Gmean (n) (range), following BID dosing, 10 mg BID solution): 23 ng·h/mL | Cmax ([4]; 10 mg, Cmax ss, Gmean (n) (range), following BID dosing, 10 mg BID solution): 17.3 ng/mL | Cmax ([4]; 10 mg, Cmax, Gmean (range), single dose, 10 mg solution (n=5)): 16.8 ng/mL | Vd/F [4, 12]: 884 L | half-life ([4]; 10 mg, t1/2, Amean (range), single dose, 10 mg solution (n=5)): 2.43 h | half-life ([4]; 10 mg, t1/2 ss, Amean (n) (range), following BID dosing, 10 mg BID solution): 2.82 h | Tmax ([4]; 10 mg, tmax ss, Median (n) (range), following BID dosing, 10 mg BID solution): 0.5 h | Tmax ([4]; 10 mg, tmax, Median (range), single dose, 10 mg solution (n=5)): 0.5 h | AUC(0-t) [4, 13]: 43.3 ng·h/mL | AUC ([4]; 20 mg, AUC, Gmean (range), single dose, 20 mg solution (n=3)): 43.7 ng·h/mL | Cmax ([4]; 20 mg, Cmax, Gmean (range), single dose, 20 mg solution (n=3)): 27 ng/mL | Vd/F [4, 13]: 1050 L | half-life ([4]; 20 mg, t1/2, Amean (range), single dose, 20 mg solution (n=3)): 1.86 h | Tmax ([4]; 20 mg, tmax, Median (range), single dose, 20 mg solution (n=3)): 0.5 h | AUC(0-t) [4, 14]: 99.4 ng·h/mL | AUC(0-t) [4, 15]: 124 ng·h/mL | AUC ([4]; 40 mg, AUC, Gmean (range), single dose, 40 mg solution (n=6)): 101 ng·h/mL | AUC ([4]; 40 mg, AUC, Gmean (range), single dose, 40 mg tablet (n=7)): 127 ng·h/mL | AUC ([4]; 40 mg, AUCss, Gmean (n) (range), following BID dosing, 40 mg BID solution): 111 ng·h/mL | AUC ([4]; 40 mg, AUCss, Gmean (n) (range), following BID dosing, 40 mg BID tablet): 101 ng·h/mL | Cmax ([4]; 40 mg, Cmax ss, Gmean (n) (range), following BID dosing, 40 mg BID solution): 61.9 ng/mL | Cmax ([4]; 40 mg, Cmax ss, Gmean (n) (range), following BID dosing, 40 mg BID tablet): 46.1 ng/mL | Cmax ([4]; 40 mg, Cmax, Gmean (range), single dose, 40 mg solution (n=6)): 70.9 ng/mL | Cmax ([4]; 40 mg, Cmax, Gmean (range), single dose, 40 mg tablet (n=7)): 72.3 ng/mL | Vd/F [4, 14]: 840 L | Vd/F [4, 15]: 762 L
